According to ChEMBL document CHEMBL1144353 (J Med Chem, 2005):

Columns and labels:
[1] = Equilibrium dissociation constant for Voltage-gated calcium channel alpha2-delta subunit as inhibition of [3H]gabapentin binding to pig brain membranes; set-up: species or system Sus scrofa, Membrane
In short: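 Pig cortical membranes (10-20 µg protein/well) with wheat germ agglutinin SPA beads and 30 nM [3H]gabapentin in 10 mM HEPES/10 mM MgSO4, pH 7.4, incubated overnight (15-24 h) at room temperature, then scintillation counted. Mean ± SEM, N = 4.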

[2] = Inhibition of [3H]leucine uptake into CHO cells; type: functional, cell-based, Cricetulus griseus
In short: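 CHO-K1 monolayers (90-100% confluent) were washed twice for 20 min at 37 °C in Na+-free choline buffer. Cells were then exposed for 2 min at room temperature to 2 µCi/mL L-[3H]leucine with test compound, 10 mM to 300 nM in half-log steps, in duplicate. Controls were no drug and 10 mM L-leucine. Uptake was stopped with cold buffer washes and counted by scintillation. IC50 from nonlinear least-squares regression.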

[3] = test system: System L amino acid transporter (Cricetulus griseus); experiment: Inhibition of [3H]leucine uptake by L-amino acid transporter system in Chinese hamster ovary cells
[4] = test system: Rattus norvegicus; experiment: Plasma levels 2 hours after peroral dosing of 30 mg/kg in rats was determined; type: functional, organism-based; set-up: dose 30 mg/kg
In short: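 Sprague-Dawley rats were given a single 30 mg/kg oral dose. Plasma was sampled 2 h after dosing, with brain levels taken at the same time point, and drug concentration is reported in ng/mL.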

[5] = test system: Rattus norvegicus; experiment: Brain levels 2 hours after peroral dosing of 30 mg/kg in rats was determined; type: functional; details: route oral
In short: (§1)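 Sprague-Dawley rats were dosed orally at 30 mg/kg and sampled at 2 h. Brain and plasma levels were measured in ng/mL, and B/P is the brain-to-plasma ratio.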

[6] = test system: Rattus norvegicus; experiment: Ratio of brain level and plasma level 2 hours after peroral dosing of 30 mg/kg in rats was determined; type: functional, organism-based; set-up: dose 30 mg/kg; in short: as §1

Row | SMILES | Ki [1] | IC50 ([2]; Cricetulus griseus, CHO, 2 min) | IC50 ([2]; cho) | other results
1 | NCC1(C(=O)O)CC1 | > 10 µM | > 8300 µM |  | 
2 | CC(C)CC1CC1(CN)C(=O)O (stereo in doubt) | 0.037 µM |  | > 8300 µM | 
3 | CCC(CC)C1CC1(CN)C(=O)O (stereo in doubt; 12) | 0.56 µM |  | > 8300 µM | 
4 | CCCC1(CCC)CC1(CN)C(=O)O (stereo unspecified) | 0.2 µM | > 2490 µM |  | 
5 | NCC1(C(=O)O)CC12CCC2 (stereo unspecified) | 0.2 µM | > 2490 µM |  | 
6 | NCC1(C(=O)O)CC12CCCC2 (stereo unspecified) | 0.023 µM | > 8300 µM |  | 
7 | NCC1(C(=O)O)CC12CCCCC2 (stereo unspecified) | 0.013 µM | > 2490 µM |  | IC50 [3]: > 2490 µM; Plasma level [4]: 7070 ng/mL; Brain level [5]: 385 ng/mL; B/P [6]: 0.054
8 | CC(C)CC1CC1(CN)C(=O)O (stereo in doubt; 36) | 0.33 µM |  | > 2490 µM | 
9 | CC(C)C[C@H](CN)CC(=O)O [PREGABALIN] |  |  |  | IC50 [3]: 158 µM; Plasma level [4]: 19400 ng/mL
10 | CC(C)C1CC1(CN)C(=O)O (stereo unspecified) | 0.34 µM | > 8300 µM |  | 
11 | CCC(CC)C1CC1(CN)C(=O)O (stereo in doubt) | 0.63 µM |  | > 2490 µM | 
